The source of these data is ChEMBL document CHEMBL4265973, “Broad-spectrum antibacterial amphiphilic aminoglycosides: A new focus on the structure of the lipophilic groups extends the series of active dialkyl neamines” (Eur J Med Chem, 2018).

The structures appear in SMILES notation. ≈ marks a conversion by molar mass, not a printed value.

Data set [1] deals with Pseudomonas aeruginosa. The data set is described as follows: Antibacterial activity against Pseudomonas aeruginosa ATCC 27853 by microdilution assay. In kind it is functional. In short, it runs like this:
(§1)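 Broth microdilution per CLSI recommendations, using a fresh culture in cation-adjusted Mueller-Hinton broth (CA-MHB) and a starting inoculum of 10^6 cells; the MIC is the value read.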
For orientation: In broth dilution the organism is exposed to a series of concentrations in liquid medium.

The test system of another data set is Klebsiella pneumoniae. The data set is described as follows: Antibacterial activity against Klebsiella pneumoniae 700603 by microdilution assay. It counts as functional. In short, it runs like this: as §1
The test system of data set [2] is Staphylococcus aureus. Put plainly: Antibacterial activity against Staphylococcus aureus ATCC 25923 by microdilution assay. In kind it is functional. In short, it runs like this:
(§2)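 Broth microdilution MIC per CLSI recommendations, fresh culture in cation-adjusted Mueller-Hinton broth, starting inoculum 10^6 cells.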

The subject of data set [3] is Escherichia coli. The data set is described as follows: Antibacterial activity against Escherichia coli PAZ505H8101 harboring AAC6'-1B by microdilution assay. It counts as functional. In a few lines:
as §2

A short description of data set [4]: Cytotoxicity against mouse J774 cells assessed as cell viability at 30 uM after 24 hrs by MTT assay relative to control. In kind it is cell-based. The settings on record: J774 cells, read-out: Activity. In a few lines: (§3)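 Murine J774 macrophages are exposed for 24 h to compound at 10 or 30 µM, then given 0.2 mg/mL MTT for 1 h. The reaction is stopped with DMSO and OD read at 570 nm; viability is metabolic activity as % of control. The number of independent experiments is given per value.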
A general note: Tetrazolium dyes change colour on reduction, which living cells bring about.

Data set [5] in a line: Cytotoxicity against mouse J774 cells assessed as cell viability at 10 uM after 24 hrs by MTT assay relative to control. In kind it is cell-based. The settings on record: J774 cells, read-out: Activity. In a few lines:
as §3

In data set [6] the test system is Escherichia coli. The data set is described as follows: Antibacterial activity against Escherichia coli L8058.1 harboring ANT2'-1A by microdilution assay. It counts as functional. In short, it runs like this:
as §2

Data set [7] has as its system Pseudomonas aeruginosa. Put plainly: Antibacterial activity against Pseudomonas aeruginosa PA406 harboring triABC deletion mutant by microdilution assay. In kind it is functional. In a few lines:
as §2

Data set [8] has as its system Pseudomonas aeruginosa. Put plainly: Antibacterial activity against Pseudomonas aeruginosa PA22 harboring surexp MexXY by microdilution assay. It counts as functional. In a few lines:
as §2

Data set [9] relates to Staphylococcus aureus. Put plainly: Antibacterial activity against Staphylococcus aureus SA-1 expressing NorA pump by microdilution assay.
In data set [10] the test system is Escherichia coli. The data set is described as follows: microbe, parasite or virus in culture. The conditions noted are these: ATCC 25922.
Data set [11] deals with Staphylococcus aureus. The data set is described as follows: Antibacterial activity against methicillin-resistant Staphylococcus aureus ATCC 33592 by microdilution assay. It counts as functional. In a few lines:
as §2

Data set [12] deals with Acinetobacter lwoffii. Put plainly: Antibacterial activity against Acinetobacter lwoffii ATCC 17925 by microdilution assay. In kind it is functional. In a few lines: as §1
Data set [13] concerns Acinetobacter lwoffii. The data set is described as follows: Antibacterial activity against Acinetobacter lwoffii AI.88-483 harboring APH3'-6A by microdilution assay. In kind it is functional. In short, it runs like this:
as §2

Data set [14] has as its system Pseudomonas aeruginosa. Put plainly: Antibacterial activity against Pseudomonas aeruginosa FO3 harboring AAC6'-2A by microdilution assay. In kind it is functional. In short, it runs like this:
as §2

Take `CCCCCCCCCCO[C@@H]1[C@@H](N)[C@@H](O[C@H]2[C@H](O)[C@@H](OCCCCCCCCCC)[C@H](N)C[C@@H]2N)O[C@H](CN)[C@H]1O`: the MIC against Pseudomonas aeruginosa [1] came to 4 µg/mL (≈ 6.63 µM); in the data set on Klebsiella pneumoniae it was 16 µg/mL (≈ 26.5 µM); against Staphylococcus aureus [2] it was 1 µg/mL (≈ 1.66 µM); in the data set on Escherichia coli [3] it was 8 µg/mL (≈ 13.3 µM); in the data set with Escherichia coli [6] it was 128 µg/mL (≈ 212 µM); in the data set on Pseudomonas aeruginosa [7], 8 µg/mL (≈ 13.3 µM). The MIC with Pseudomonas aeruginosa [8] was 4 µg/mL (≈ 6.63 µM); in the data set on Staphylococcus aureus [9], 1 µg/mL (≈ 1.66 µM); against Escherichia coli [10] it was 2 µg/mL (≈ 3.32 µM); against Staphylococcus aureus [11] it was 1 to 2 µg/mL (≈ 1.66 to 3.32 µM); in the data set with Acinetobacter lwoffii [12] it was 2 µg/mL (≈ 3.32 µM); in the data set with Acinetobacter lwoffii [13], 64 µg/mL (≈ 106 µM). The compound further came in with an MIC in the data set with Pseudomonas aeruginosa [14] of 4 µg/mL (≈ 6.63 µM). Also, the viability at 24 h, 30 µM in data set [4] turned out to be 14.5%. In addition, in [5], the viability at 24 h, 10 µM was determined as 85.5%.

Regarding `CCCCCCCCCCCO[C@@H]1[C@@H](O)[C@H](O[C@H]2O[C@H](CN)[C@@H](O)[C@H](OCCCCCCC)[C@H]2N)[C@@H](N)C[C@H]1N`, the MIC against Pseudomonas aeruginosa [1] stood at 2 µg/mL (≈ 3.48 µM); with Klebsiella pneumoniae, 8 µg/mL (≈ 13.9 µM); in the data set with Staphylococcus aureus [2] it was 1 µg/mL (≈ 1.74 µM); against Escherichia coli [3], 4 µg/mL (≈ 6.96 µM); with Escherichia coli [6], 4 µg/mL (≈ 6.96 µM); with Pseudomonas aeruginosa [7], 2 µg/mL (≈ 3.48 µM). Besides, the MIC against Pseudomonas aeruginosa [8] was 4 µg/mL (≈ 6.96 µM); against Staphylococcus aureus [9], 1 µg/mL (≈ 1.74 µM); against Escherichia coli [10], 16 µg/mL (≈ 27.8 µM); against Staphylococcus aureus [11], 1 µg/mL (≈ 1.74 µM); against Acinetobacter lwoffii [12], 2 µg/mL (≈ 3.48 µM); against Acinetobacter lwoffii [13] it was more than 128 µg/mL. Further, the MIC in the data set with Pseudomonas aeruginosa [14] was found to be 4 µg/mL (≈ 6.96 µM). Also, the viability at 24 h, 30 µM in [4] came to 38.8%. Also, in [5], the viability at 24 h, 10 µM turned out to be 82.9%.

Regarding `NC[C@H]1O[C@H](O[C@H]2[C@H](O)[C@@H](OCCCCc3ccc4ccccc4c3)[C@H](N)C[C@@H]2N)[C@H](N)[C@@H](OCCCCc2ccc3ccccc3c2)[C@@H]1O`, the MIC was determined as 4 µg/mL (≈ 5.82 µM) in the data set on Pseudomonas aeruginosa [1]; 32 µg/mL (≈ 46.6 µM) against Klebsiella pneumoniae; 2 µg/mL (≈ 2.91 µM) against Staphylococcus aureus [2]; 4 µg/mL (≈ 5.82 µM) with Escherichia coli [3]; 8 µg/mL (≈ 11.6 µM) against Escherichia coli [6]; 8 µg/mL (≈ 11.6 µM) against Pseudomonas aeruginosa [7]. The MIC in the data set on Pseudomonas aeruginosa [8] is 8 µg/mL (≈ 11.6 µM); against Staphylococcus aureus [9] it was 2 to 4 µg/mL (≈ 2.91 to 5.82 µM); in the data set with Escherichia coli [10] it was 8 µg/mL (≈ 11.6 µM); against Staphylococcus aureus [11] it was 2 µg/mL (≈ 2.91 µM); in the data set on Acinetobacter lwoffii [12], 2 µg/mL (≈ 2.91 µM); against Acinetobacter lwoffii [13], more than 128 µg/mL. This compound showed an MIC against Pseudomonas aeruginosa [14] of 8 µg/mL (≈ 11.6 µM).

`NC[C@H]1O[C@H](O[C@H]2[C@H](O)[C@@H](O)[C@H](N)C[C@@H]2N)[C@H](N)[C@@H](O)[C@@H]1O` [NEAMINE]: the MIC in the data set with Pseudomonas aeruginosa [1] is more than 128 µg/mL; against Klebsiella pneumoniae, 32 µg/mL (≈ 99.3 µM); against Staphylococcus aureus [2] it was 16 to 32 µg/mL (≈ 49.6 to 99.3 µM); in the data set with Escherichia coli [3], more than 128 µg/mL; in the data set on Escherichia coli [6], 32 µg/mL (≈ 99.3 µM); with Pseudomonas aeruginosa [7], 64 µg/mL (≈ 199 µM). Further, the MIC against Pseudomonas aeruginosa [8] was more than 128 µg/mL; in the data set with Staphylococcus aureus [9], 8 µg/mL (≈ 24.8 µM); against Escherichia coli [10] it was 32 µg/mL (≈ 99.3 µM); with Staphylococcus aureus [11], more than 128 µg/mL; in the data set with Acinetobacter lwoffii [12] it was 0.5 µg/mL (≈ 1.55 µM); against Acinetobacter lwoffii [13] it was more than 128 µg/mL. The compound also returned an MIC against Pseudomonas aeruginosa [14] of more than 128 µg/mL.

Take `CCCCCCCCCO[C@@H]1[C@@H](N)[C@@H](O[C@H]2[C@H](O)[C@@H](O)[C@H](N)C[C@@H]2N)O[C@H](CN)[C@H]1OCCCCCCCCC`: the MIC is 8 to 16 µg/mL (≈ 13.9 to 27.8 µM) against Pseudomonas aeruginosa [1]; 16 to 32 µg/mL (≈ 27.8 to 55.7 µM) with Klebsiella pneumoniae; 4 µg/mL (≈ 6.96 µM) in the data set with Staphylococcus aureus [2]; 4 to 8 µg/mL (≈ 6.96 to 13.9 µM) against Escherichia coli [3]; 8 µg/mL (≈ 13.9 µM) in the data set on Escherichia coli [6]; 8 to 16 µg/mL (≈ 13.9 to 27.8 µM) against Pseudomonas aeruginosa [7]. In addition, the MIC in the data set on Pseudomonas aeruginosa [8] was 8 to 16 µg/mL (≈ 13.9 to 27.8 µM); against Staphylococcus aureus [9] it was 4 µg/mL (≈ 6.96 µM); with Escherichia coli [10], 4 to 8 µg/mL (≈ 6.96 to 13.9 µM); in the data set on Staphylococcus aureus [11] it was 4 µg/mL (≈ 6.96 µM); with Acinetobacter lwoffii [12] it was 4 to 8 µg/mL (≈ 6.96 to 13.9 µM); in the data set with Acinetobacter lwoffii [13], 32 µg/mL (≈ 55.7 µM). The MIC in the data set on Pseudomonas aeruginosa [14] lay within 8 to 16 µg/mL (≈ 13.9 to 27.8 µM).

`NC[C@H]1O[C@H](O[C@H]2[C@H](O)[C@@H](O[C@H]3O[C@H](CO)[C@@H](O)[C@H](N)[C@H]3O)[C@H](N)C[C@@H]2N)[C@H](N)C[C@@H]1O` [TOBRAMYCIN]: the MIC in the data set on Pseudomonas aeruginosa [1] was less than 0.25 µg/mL; with Klebsiella pneumoniae, 4 to 8 µg/mL (≈ 8.56 to 17.1 µM); against Staphylococcus aureus [2], 0.25 to 0.5 µg/mL (≈ 0.535 to 1.07 µM); in the data set on Escherichia coli [3], 32 µg/mL (≈ 68.4 µM); in the data set with Escherichia coli [6], 64 µg/mL (≈ 137 µM); against Pseudomonas aeruginosa [7], less than 0.25 µg/mL. In addition, the MIC with Pseudomonas aeruginosa [8] was 0.5 µg/mL (≈ 1.07 µM); in the data set with Staphylococcus aureus [9] it was 0.5 µg/mL (≈ 1.07 µM); in the data set with Escherichia coli [10], 1 µg/mL (≈ 2.14 µM); against Staphylococcus aureus [11], 64 µg/mL (≈ 137 µM); against Acinetobacter lwoffii [12], less than 0.25 µg/mL; against Acinetobacter lwoffii [13], 0.5 to 1 µg/mL (≈ 1.07 to 2.14 µM). The compound also displayed an MIC with Pseudomonas aeruginosa [14] of 128 µg/mL (≈ 274 µM).

Turning to `NC[C@H]1O[C@H](O[C@H]2[C@H](O)[C@@H](OCc3ccc4ccccc4c3)[C@H](N)C[C@@H]2N)[C@H](N)[C@@H](OCc2ccc3ccccc3c2)[C@@H]1O`, the viability at 24 h, 30 µM in data set [4] is 75.7%.
